The source of these data is PubChem BioAssay.

SMILES strings stand for the structures. Calls of active or inactive are those of the source.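 How the source made its calls, unless noted: active means inhibition of the reporter signal at or above 50%; inactive means inhibition below 50%.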

Assay [1] is described as follows: inhibitors of TNFa-induced NFkB p65 translocation, primary screen, imaging, HUVEC, MLSMR starter and 10KST1 sets (AID 438;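 active means inhibition above 20% together with a positive visual image hit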;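 further: compound added about 3h40 before a 20 min TNFalpha stimulation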;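 on inhibition: signal is the nuclear over cytoplasmic p65 intensity ratio per well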). The following applies: HUVEC TNFa-induced p65 nuclear translocation; cell count: measured here: nuclei count (cytotoxicity indicator), at 2.08 µM; inhibition: at 2 µM, stronger effect = higher value, 0% TNFa-plus-vehicle, 100% no-TNFa wells.
The nature of assay [2]: inhibitors of mutant huntingtin aggregation, primary screen, imaging, exon1htt(103Q)mCFP cells, high-content imaging (AID 483;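 active means visual image review flags a hit and inhibition of aggregation exceeds 20%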;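 further: compound exposure lasted 3 days before fixation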;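 on nuclei count: percent of the per-plate median nuclei count of sample wells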). The note with it: exon1htt(103Q)mCFP cell line, aggregate imaging, at 2 µM; inhibition of aggregation: stronger effect = higher value; nuclei count: measured here: cell count, toxicity.
A short description of assay [3]: inhibitors of E-selectin induction by TNFa, primary screen, imaging, HUVEC, immunofluorescence, MLSMR starter and 10KST1 sets (AID 487;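 active means visually confirmed hit in the image check and inhibition above 20%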;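 on inhibition: signal is fraction of cell area covered by stained E-selectin grains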;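 on nuclei count: 100% = median nuclei count of all wells on the same plate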). The following applies: HUVEC TNFalpha-induced E-selectin immunofluorescence imaging, at 2 µM; inhibition: stronger effect = higher value; nuclei count: measured here: cell number, toxicity.
Assay [4] deals with Voltage-gated potassium channel subunit beta-2 (Rattus norvegicus) (UniProt P62483). Kind of assay: KvBeta enzyme negative modulators, primary screen, biochemical, NADPH fluorescence (AID 622;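 active means fluorescence slope higher than the sample average by over 3 SD, cut at about -0.22 in these data, passing the limit was not always enough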;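 further: slope of raw intensity against log time taken from 70 to 1610 s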). The following applies: recombinant KvBeta, 4-cyanobenzaldehyde reduction, at 10 µM, stronger effect = higher value.
Assay [5] has the same target. Kind of assay: KvBeta positive modulators, primary screen, biochemical, NADPH fluorescence (AID 623;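 active means NADPH fluorescence slope more negative than the mean of all samples by about 3 SD, 99.7% confidence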;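 further: fluorescence intensity change per second fitted from 20 to 320 s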). The note with it: Recombinant KvBeta, NADPH fluorescence decrease slope, 10 min; at 10 µM; stronger effect = lower value.
In assay [6] the target is Muscarinic acetylcholine receptor M4 (Homo sapiens) (UniProt P08173). Nature of the assay: compounds altering M4/GIRK thallium flux, either direction, primary screen, M4 allosteric agonist project, cell-based, HEK293 M4/GIRK, BTC-AM (AID 625;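 active means fluorescence slope after compound addition differing from the mean of all tested samples at 99.7% confidence, mostly higher but some lower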;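 further: thallium influx through GIRK channels coupled to M4 in HEK293 cells with BTC-AM dye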). The note with it: at 10 µM, actives lie on both sides. A digest of the protocol: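 Assay system: HEK293 cells with M4 receptor and GIRK channels / Controls: carbachol and DMSO controls / Schedule: 1 h dye loading, 2 min kinetic read / Technique: kinetic fluorescence with BTC-AM dye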

Assay [7] in a line: inhibitors of Sendai virus-induced IRF3 signaling, primary screen, TLR/RLR signaling modifier project, cell-based, Sendai virus stimulus, luciferase, 10K MLSCN set (AID 602276;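 active means inhibition at or above 50% at 10 µM; inactive means inhibition below 50%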;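 further: firefly luciferase from ISG56 promoter only with Renilla not read in this screen; 0% = Sendai virus plus DMSO and 100% = medium plus DMSO without virus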). The following applies: HEK293 RL24 IRF3 luciferase reporter, at 10 µM, stronger effect = higher value. A general note: A reporter such as luciferase makes a cellular process visible.
The nature of assay [8]: inhibitors of poly I:C-induced TLR3 signaling, primary screen, cell-based, poly I:C stimulus, luciferase, 10K MLSCN set (AID 602277). The note with it: HEK293-TLR3 RL24 IRF3 luciferase reporter, at 10 µM, stronger effect = higher value.

Muscarinic acetylcholine receptor M4 (Homo sapiens), sequence (P08173 whole entry, looked up): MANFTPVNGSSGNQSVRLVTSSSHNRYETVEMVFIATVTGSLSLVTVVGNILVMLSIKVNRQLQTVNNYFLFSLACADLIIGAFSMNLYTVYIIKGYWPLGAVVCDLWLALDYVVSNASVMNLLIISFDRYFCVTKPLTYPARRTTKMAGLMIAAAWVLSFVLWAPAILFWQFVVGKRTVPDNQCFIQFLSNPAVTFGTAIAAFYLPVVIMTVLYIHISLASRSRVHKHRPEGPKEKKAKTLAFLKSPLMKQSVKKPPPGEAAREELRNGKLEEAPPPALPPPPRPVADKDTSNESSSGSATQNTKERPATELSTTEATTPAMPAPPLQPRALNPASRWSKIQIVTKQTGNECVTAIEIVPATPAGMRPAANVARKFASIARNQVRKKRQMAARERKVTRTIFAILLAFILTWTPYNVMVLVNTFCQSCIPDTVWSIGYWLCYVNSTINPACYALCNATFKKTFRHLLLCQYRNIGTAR
Voltage-gated potassium channel subunit beta-2 (Rattus norvegicus), sequence (P62483 whole entry, looked up): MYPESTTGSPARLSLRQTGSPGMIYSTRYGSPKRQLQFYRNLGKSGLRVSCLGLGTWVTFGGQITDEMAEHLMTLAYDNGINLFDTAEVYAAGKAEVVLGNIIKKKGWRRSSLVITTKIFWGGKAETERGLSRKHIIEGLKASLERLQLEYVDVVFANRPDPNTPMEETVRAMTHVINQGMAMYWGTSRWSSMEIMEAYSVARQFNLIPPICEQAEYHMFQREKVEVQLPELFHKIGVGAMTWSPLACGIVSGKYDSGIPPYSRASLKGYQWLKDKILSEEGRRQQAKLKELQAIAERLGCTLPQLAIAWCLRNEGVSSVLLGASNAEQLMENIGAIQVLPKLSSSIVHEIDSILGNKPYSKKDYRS

What is called inhibition is the drop in the measured response relative to a control, in per cent. For `O=C(c1ccccc1)c1ccc2nc[nH]c2c1`, in assay [1], the cell count is 762. The inhibition in assay [1] was -1.2% (inactive); in assay [3] it was -48.9% (inactive); in assay [7] it was -13.6% (inactive); in assay [8] it was -34.9% (inactive). Also, in assay [2], the inhibition of aggregation is -14.8% (inactive). Besides, the results for the nuclei count in assay [2] and in assay [3] were 94.7% and 128%, respectively. For the same compound, the figures for the fluorescence slope in assay [4] and in assay [6] were -0.571 (inactive) and 0.00464 (inactive), respectively. In assay [5], the NADPH fluorescence slope was -3.1e-05 (inactive).

Take `Cc1cccc(NC(=O)c2cc3n(n2)C(C(F)(F)F)CC(c2ccc4c(c2)OCO4)N3)c1` (centres undefined): the cell count in assay [1] amounted to 555. Besides, the inhibition in assay [1] is -6.9% (inactive); in assay [3], 45.8% (inactive); in assay [7], 25.3% (inactive); in assay [8], 25.4% (inactive). The inhibition of aggregation in assay [2] was 0.5% (inactive). Further, the nuclei count was 82.7% in assay [2] and 127% in assay [3]. Also, the fluorescence slope in assay [4] was -0.546 (inactive); in assay [6] it was 0.00563 (inactive). Also, the NADPH fluorescence slope in assay [5] was -3.2e-05 (inactive).

Take `COc1cc(NS(=O)(=O)c2cccc3nsnc23)c(C(=O)O)cc1OC`: the cell count in assay [1] came out at 296. For the same compound, the inhibition is -6% (inactive) in assay [1], 5.3% (inactive) in assay [3], 14.8% (inactive) in assay [7] and 17.5% (inactive) in assay [8]. The inhibition of aggregation in assay [2] was -7.8% (inactive). The nuclei count in assay [2] came to 95.9%; in assay [3], 136%. Besides, the fluorescence slope in assay [4] was -0.575 (inactive); in assay [6] it was 0.00636 (inactive). For the same compound, in assay [5], the NADPH fluorescence slope is -4.3e-05 (inactive).

Turning to `CCn1c(CCNC(=O)c2ccc(OC)c(OC)c2)nc2ccccc21`, in assay [1], the cell count turned out to be 275. Also, the inhibition in assay [1] is -8.5% (inactive); in assay [3], 3.1% (inactive); in assay [7], 15.9% (inactive); in assay [8] it was 6.06% (inactive). Also, the inhibition of aggregation in assay [2] was -14.6% (inactive). Moreover, the nuclei count in assay [2] was 95.7%; in assay [3] it was 88.5%. For the same compound, the fluorescence slope was -0.468 (inactive) in assay [4] and 0.00543 (inactive) in assay [6]. The NADPH fluorescence slope in assay [5] is -3.6e-05 (inactive).

`Cc1cc(C(=O)N2CCN(C(c3ccccc3)c3ccccc3)CC2)no1`: the cell count in assay [1] is 303. The inhibition in assay [1] is -17.6% (inactive); in assay [3], -17.5% (inactive); in assay [7] it was 14.8% (inactive); in assay [8], 12.2% (inactive). In addition, the inhibition of aggregation in assay [2] was 32.7% (inactive). Further, the figures for the nuclei count in assay [2] and in assay [3] were 73.4% and 84.1%, respectively. Also, the fluorescence slope in assay [4] is -0.433 (inactive); in assay [6], 0.00719 (inactive). In assay [5], the NADPH fluorescence slope is -5.3e-05 (inactive).

With `Cc1ccc(-n2c(=O)c3sccc3n(CC(=O)NCc3ccco3)c2=O)cc1`, in assay [1], the cell count was 488. Moreover, the inhibition was 0.3% (inactive) in assay [1], -9.8% (inactive) in assay [3], 6.07% (inactive) in assay [7] and 12.8% (inactive) in assay [8]. Moreover, the inhibition of aggregation in assay [2] is 21.9% (inactive). Besides, the nuclei count in assay [2] came out at 103%; in assay [3] it was 108%. Also, the fluorescence slope in assay [4] was -0.579 (inactive); in assay [6] it was 0.0056 (inactive). In assay [5], the NADPH fluorescence slope is -3.1e-05 (inactive).

With `CCOC(=O)CC1(CC(=O)OCC)NC(=O)c2c(C)sc(C(=O)OCC)c2N1`, the cell count in assay [1] stood at 704. Further, the inhibition in assay [1] is -3.5% (inactive); in assay [3] it was 3.1% (inactive); in assay [7] it was 10.5% (inactive); in assay [8] it was 17% (inactive). Moreover, the inhibition of aggregation in assay [2] is 16% (inactive). In addition, the nuclei count was determined as 94.4% in assay [2] and 112% in assay [3]. Besides, the fluorescence slope in assay [4] is -0.402 (inactive); in assay [6] it was 0.00375 (inactive). Also, in assay [5], the NADPH fluorescence slope was -3.3e-06 (inactive).

With `COc1ccc(-c2cc(C(F)(F)F)nc(SCCC(=O)N3CCOCC3)n2)cc1`, the cell count in assay [1] turned out to be 506. In addition, the inhibition in assay [1] was -6.7% (inactive); in assay [3] it was -59.7% (inactive); in assay [7], 16.4% (inactive); in assay [8] it was -4.79% (inactive). The inhibition of aggregation in assay [2] is -23.3% (inactive). In addition, the nuclei count came to 83.6% in assay [2] and 133% in assay [3]. In addition, the fluorescence slope in assay [4] was -0.596 (inactive); in assay [6], 0.00462 (inactive). Besides, the NADPH fluorescence slope in assay [5] is -1.1e-06 (inactive).

Regarding `CCC(=O)N1CCc2cc(S(=O)(=O)CCC(=O)Nc3nc(C)cs3)ccc21`, the cell count in assay [1] turned out to be 606. For the same compound, the inhibition in assay [1] was 5.7% (inactive); in assay [3], -144% (inactive); in assay [7] it was 19.2% (inactive); in assay [8], 21.5% (inactive). For the same compound, the inhibition of aggregation in assay [2] was 9.7% (inactive). Also, the nuclei count in assay [2] stood at 95.8%; in assay [3] it was 158%. Besides, the fluorescence slope in assay [4] was -0.439 (inactive); in assay [6], 0.00524 (inactive). Moreover, the NADPH fluorescence slope in assay [5] is 7.6e-05 (inactive).

As to `Cc1ccccc1N(CC(=O)NCC1CCCO1)C(=O)C1(C)CC(=O)N=C2C=CC=CN21` (centres undefined), the cell count in assay [1] amounted to 651. The inhibition in assay [1] was -9.4% (inactive); in assay [3] it was -111% (inactive); in assay [7] it was 3.63% (inactive); in assay [8] it was 1.93% (inactive). Besides, the inhibition of aggregation in assay [2] is -3.5% (inactive). In addition, the results for the nuclei count in assay [2] and in assay [3] were 100% and 133%, respectively. Moreover, the fluorescence slope in assay [4] is -0.492 (inactive); in assay [6], 0.00558 (inactive). Further, the NADPH fluorescence slope in assay [5] was -9.2e-06 (inactive).

As for `COc1ccc(Cl)cc1Nc1nc(C)cc(=O)[nH]1`, in assay [1], the cell count stood at 271. For the same compound, the inhibition in assay [1] is -3.7% (inactive); in assay [3] it was 39.6% (inactive); in assay [7], 16% (inactive); in assay [8], 19.5% (inactive). Also, the inhibition of aggregation in assay [2] was 10% (inactive). The values for the nuclei count in assay [2] and in assay [3] were 61.7% and 44%, respectively. For the same compound, the fluorescence slope in assay [4] was -0.562 (inactive); in assay [6], 0.00528 (inactive). Also, the NADPH fluorescence slope in assay [5] is -2.9e-05 (inactive).

Regarding `COc1cc(C(=O)Nc2cc(Cl)ccc2C)c(-n2cnnn2)cc1OC`, the cell count in assay [1] came to 715. The inhibition in assay [1] is 8.8% (inactive); in assay [3], -62.1% (inactive); in assay [7] it was 13.5% (inactive); in assay [8] it was 15.4% (inactive). Further, the inhibition of aggregation in assay [2] was 15.8% (inactive). Further, the values for the nuclei count in assay [2] and in assay [3] were 83.5% and 117%, respectively. The fluorescence slope in assay [4] was -0.474 (inactive); in assay [6] it was 0.00699 (inactive). Moreover, the NADPH fluorescence slope in assay [5] is 0.00014 (inactive).

In the case of `c1ccc2c(-c3nc(C4CCCCC4)no3)cc(-c3ccncc3)nc2c1`, in assay [1], the cell count amounted to 570. For the same compound, the inhibition in assay [1] was -12.8% (inactive); in assay [3], 48.8% (inactive); in assay [7] it was 11.5% (inactive); in assay [8] it was 1.56% (inactive). In assay [2], the inhibition of aggregation was 17.4% (inactive). Further, the nuclei count in assay [2] is 73.3%; in assay [3], 58.9%. The figures for the fluorescence slope in assay [4] and in assay [6] were -0.535 (inactive) and 0.00839 (inactive), respectively. Further, the NADPH fluorescence slope in assay [5] was -1.6e-05 (inactive).

Consider `Cc1cc(C)cc(NS(=O)(=O)c2ccc3[nH]cc(C(=O)NCc4ccco4)c(=O)c3c2)c1`, for which, in assay [1], the cell count amounted to 416. For the same compound, the inhibition is 1.5% (inactive) in assay [1], -19.7% (inactive) in assay [3], 39.5% (inactive) in assay [7] and 49.1% (inactive) in assay [8]. The inhibition of aggregation in assay [2] is 3.8% (inactive). Moreover, the results for the nuclei count in assay [2] and in assay [3] were 99.9% and 97.7%, respectively. The fluorescence slope in assay [4] is -0.57 (inactive); in assay [6], 0.00555 (inactive). Moreover, the NADPH fluorescence slope in assay [5] was -4.7e-05 (inactive).
